Screening results from PubChem.
Hits are enriched below; roughly 1.2% of the tested compounds scored in any of these assays.
G6PDH counter – inhibits Leuconostoc G6PDH, flagging false hits in G6PDH-based assays; Purified L. mesenteroides G6PDH, diaphorase/resazurin coupled fluorescence, 45 min; inhibition, % at 5 µM; 200,000 compounds, 0.12% hits; in the data active = inhibition above about 50%
Diaphorase inh – counter-screen for diaphorase-based assays: diaphorase inhibitors and chemical oxidizers. diaphorase resazurin-to-resorufin fluorescence, NADH, 16 min; bacterial (C. kluyveri) enzyme, not human. inhibition, % at 20 µM. 190,000 compounds, 0.69% hits. AID 1217;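 active = primary screen inhibition at 20 µM above a set limit, cut at about 50% in these data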;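 also: plate controls were DMSO with full reaction for no effect and wells lacking NADH for full effect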
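controls = No-NADH positive control and DMSO neutral control | system = Clostridium kluyveri diaphorase enzyme | timing = reaction incubation of 16 min at room temperature | signal = resorufin fluorescence 544/590 nm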
Diaph act CS – activates diaphorase or chemically reduces, flagging diaphorase assay artifacts; Diaphorase/resazurin coupled assay, resorufin fluorescence, 16 min; active compounds read high; 1 = vehicle wells, 0 = NADH-free wells; activation factor at 20 µM; 190,000 compounds, 0.005% hits;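 active = diaphorase activity raised at least twofold by the compound at 20 µM; inactive = activation factor below 2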
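test system = bacterial diaphorase enzyme (C. kluyveri) | quantity = enzyme 0.07 U/mL final | reagent = NADH substrate 0.114 mM plus resazurin dye 0.1 mM, final | incubation = 16 min enzyme reaction, ambient temperature | buffer or medium = HEPES pH 7.4 buffer with MgCl2 and Tween 20 | signal = fluorescence of resorufin, 544 nm excitation, 590 nm emission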
HKDC1 inhibitor – HKDC1 (human) hexokinase inhibition; AID 493160; inhibition, % at 20 µM; recombinant HKDC1, G6PDH/diaphorase resazurin coupled fluorescence; 340,000 compounds, 0.16% hits; Q2TB90;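 active = inhibition above about 35% when tested at 20 µM, limit read from the data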;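 also: plate controls were DMSO wells with enzyme for no effect and DMSO wells lacking enzyme for full effect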
Target sequence (Q2TB90 whole entry, looked up): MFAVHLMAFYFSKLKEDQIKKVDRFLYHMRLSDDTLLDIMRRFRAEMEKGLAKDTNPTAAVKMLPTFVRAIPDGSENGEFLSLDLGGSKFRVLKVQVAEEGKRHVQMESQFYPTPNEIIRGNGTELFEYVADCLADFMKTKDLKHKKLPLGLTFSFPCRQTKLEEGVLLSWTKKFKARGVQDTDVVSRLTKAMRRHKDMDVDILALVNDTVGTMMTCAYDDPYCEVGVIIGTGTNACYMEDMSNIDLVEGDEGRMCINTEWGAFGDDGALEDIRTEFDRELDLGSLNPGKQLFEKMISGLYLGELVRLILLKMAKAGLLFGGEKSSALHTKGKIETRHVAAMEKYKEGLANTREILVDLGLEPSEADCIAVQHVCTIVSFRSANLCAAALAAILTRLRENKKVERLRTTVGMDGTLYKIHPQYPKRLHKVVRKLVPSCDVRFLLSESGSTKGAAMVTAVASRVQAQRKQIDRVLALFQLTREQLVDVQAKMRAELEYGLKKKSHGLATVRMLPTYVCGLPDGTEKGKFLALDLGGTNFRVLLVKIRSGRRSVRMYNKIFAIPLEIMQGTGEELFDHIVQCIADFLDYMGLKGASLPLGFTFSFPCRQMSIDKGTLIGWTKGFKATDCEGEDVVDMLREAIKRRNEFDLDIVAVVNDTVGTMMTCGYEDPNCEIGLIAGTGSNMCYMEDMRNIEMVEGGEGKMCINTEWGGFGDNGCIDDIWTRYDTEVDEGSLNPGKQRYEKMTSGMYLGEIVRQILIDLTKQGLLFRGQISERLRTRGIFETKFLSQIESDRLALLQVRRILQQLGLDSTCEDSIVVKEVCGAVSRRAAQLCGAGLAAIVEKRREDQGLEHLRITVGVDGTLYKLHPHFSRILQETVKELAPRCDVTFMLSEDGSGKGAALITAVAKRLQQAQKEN
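Assay system: in-house recombinant HK5 (HKDC1) enzyme. Input: HKDC1 at 5 µg/mL. Medium: Tris pH 8.0 buffer with MgCl2, Tween-20, BSA, BME. Dosing: single 20 µM dose. Schedule: 90 min reaction incubation at room temperature, dark. Signal: resazurin-to-resorufin fluorescence via G6PDH and diaphorase coupling, 525/613 nm. Controls: DMSO-enzyme wells negative, buffer-substituted wells positive.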
PfGluPho inh – PfG6PD (Plasmodium falciparum) enzyme inhibition; PfGluPho enzyme, NADPH resazurin-diaphorase fluorescence; inhibition, % at 20 µM; 350,000 compounds, 0.78% hits; AID 504690;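 active = inhibition reaching at least a set limit at 20 µM in the primary screen, cut at about 59% in these data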;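 also: 0% = DMSO wells with substrate and 100% = DMSO wells lacking glucose-6-phosphate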
An asterisk follows results filed as active; x = not tested or not shown.

SMILES	G6PDH counter	Diaphorase inh	Diaph act CS	HKDC1 inhibitor	PfGluPho inh
Cc1ccc2c(c1C)NC(C(=O)O)C1CC=CC21 (configuration not stated)	9	43	0.6	38*	-9
O=C(Oc1ccc(Cl)c2cccnc12)c1cccc([N+](=O)[O-])c1	13	25	0.8	-5	8
CC(C)c1ccc(/C=N/Nc2cc(N3CCOCC3)nc(N3CCOCC3)n2)cc1	24	63*	0.4	2	22
CCn1c2ccccc2c2nc3cc(C(=O)O)ccc3nc21	16	60*	0.4	0	-8
c1ccc(Cc2nnc(N3CCCCC3)c3ccccc23)cc1	-7	6	0.9	6	12
CCc1cc(OCCCCNCc2ccccc2)ccc1Cl	4	3	1	-7	9
CC(C)N=c1scc(-c2cccs2)n1/N=C/c1ccc(O)c(O)c1O	-11	66*	0.3	18	50
c1ccc(-[n+]2nc(Nc3cccc4ccccc34)sc2-c2c3ccccc3cc3ccccc23)cc1	x	x	x	18	83*
O=C(Nc1ccc2nc(-c3ccco3)c(-c3ccco3)nc2c1)N1CCCCCC1	-10	94*	0.1	45*	47
Oc1ccc(NCc2cccc(OCc3ccc(F)cc3)c2)cc1	25	23	0.8	3	48
CC(=O)Oc1ccc2c(=O)c(Oc3ccccc3)c(C)oc2c1OC(C)=O	22	65*	0.3	-4	-3
COc1ccc2c(c1O)-c1ccccc1CCN(C)C2	14	0	1	-4	-6
NC(=O)C1CCN(c2nc(-c3cccs3)cs2)CC1	x	x	x	2	73*
COc1ccccc1N1CCN(Cc2ccc(OC)c(OC)c2OC)CC1	3	1	1	1	-17
C=CCc1ccccc1Oc1cc(F)nc(N)n1	x	x	x	-2	8
COc1ccccc1NC(=O)c1cc(C)nc2ccccc12	3	63*	0.4	-5	-1
C[C@H](CO)N1C[C@H](C)[C@H](CN(C)C(=O)c2ccccc2F)Oc2ncc(Br)cc2C1=O	x	x	x	x	-11
COC1=C(OC)C(=O)C(CCCCCCCCCCO)=C(C)C1=O	63*	57*	0.4	x	x
CN1C(=O)C(Cl)(Cl)C(=O)c2ccccc21	25	76*	0.2	-7	44
Oc1ccc(/C=N\Nc2cc(N3CCOCC3)nc(N3CCOCC3)n2)c(O)c1	38	35	0.7	8	9
O=C(NCCOc1ccc(Cl)cc1)C(=O)NCC1CCCO1 (configuration not stated)	10	51*	0.5	-10	3
O=C1CN(C(=O)CSc2nc3c(cnn3-c3ccccc3)c(=O)[nH]2)c2ccccc2N1	x	x	x	10	-27
CC(/C=N/n1c(-c2ccc(Cl)cc2)n[nH]c1=S)=C\c1ccco1	-25	53*	0.5	4	10
CC(=O)NC(c1ccccc1)c1cc([N+](=O)[O-])c2cccnc2c1O (configuration not stated)	61*	56*	0.4	15	29
O=C(Cc1ccc(Cl)cc1)Oc1cccc2cccnc12	63*	42	0.6	2	-21
SMILES	G6PDH counter	Diaphorase inh	Diaph act CS	HKDC1 inhibitor	PfGluPho inh
CCOC(=O)CCCN(c1[nH]c(C)c(C)c1C#N)S(=O)(=O)c1ccc(C)cc1	x	x	x	x	-8
COc1ccc(OC2C(=O)N(c3cc(C)ccc3C)C2c2ccc(OC)c(OC)c2)cc1 (configuration not stated)	-13	22	0.8	-6	23
Cc1cccc(OCC(=O)O/N=C(\N)c2ccncc2)c1	x	x	x	2	1
COc1ccc(-c2nc(-c3ccccc3)c(-c3cc([N+](=O)[O-])ccc3C)[nH]2)cc1O	6	29	0.7	8	47
Cc1cc(C)n2c(SC/C(O)=C(\C#N)c3nc4ccccc4[nH]3)nnc2n1	22	53*	0.5	10	-9
COCC(=O)N(C)C[C@@H]1Oc2ncc(Br)cc2C(=O)N([C@@H](C)CO)C[C@H]1C	x	x	x	x	-4
COc1cccc(NC(=O)CSc2ccc(-c3ccco3)nn2)c1	x	x	x	11	16
CN(CC(=O)NCC1CCCO1)S(=O)(=O)c1ccc2ccccc2c1 (configuration not stated)	x	x	x	x	-3
CCNC(=O)c1sc(=S)n(CC)c1N	7	1	1	-9	12
COc1ccc(NS(=O)(=O)c2ccc(C)c(NC(=O)c3ccc(C)c(S(=O)(=O)N4CCOCC4)c3)c2)cc1	8	50*	0.5	12	15
COc1ccccc1NC(=O)CSc1ccc(-c2cccs2)nn1	2	57*	0.4	29	38
O=S(=O)(c1ccccc1)N1CCNc2ccccc21	x	x	x	-1	23
O=C1CCCC2=C1C(c1ccc(O)c(O)c1)Nc1ccc3ncccc3c12 (configuration not stated)	28	71*	0.3	7	49
CCNc1nc(NCC)nc(N/N=C/c2ccc(O)c(O)c2)n1	19	61*	0.4	-4	-2
COC(=O)C1CN(C(=O)C(C)Oc2ccc(C(C)C)cc2)c2ccccc2O1 (configuration not stated)	x	x	x	4	9
Cc1ccc([C@H]2C[C@@H](O)[C@H](n3cc(C4CC4)nn3)CN2C(=O)C2CCCCC2)cc1	x	x	x	x	-11
COc1cccc(-c2nc(SCC(=O)Nc3nc(-c4ccccc4)c(C)s3)[nH]c(=O)c2C#N)c1	8	81*	0.2	6	-56
COc1ccc2c(c1)CCc1sc(NC(=O)c3ccco3)nc1-2	16	55*	0.5	19	47
CCCCCCNC(=O)N[C@@H](C(=O)NCCC[C@H]1CN2C(=NC[C@@H]2Cc2ccccc2)N1CCc1cccc(OC)c1)C(C)C	x	x	x	5	64*
CCOc1ccc(-c2nnc3ccc(SC(C)C)nn23)cc1	15	60*	0.4	26	35
O=C(CCCOc1ccc(Br)cc1)NNC(=O)c1ccncc1	x	x	x	-1	-6
Oc1cccc(C=NCc2ccccc2)c1O	60*	62*	0.4	8	49
CC(=O)Nc1cccc(NC(=O)c2cc3ccccc3o2)c1	-3	24	0.8	-1	-3
O=c1ccc2cc(O)c(O)cc2o1	45	61*	0.4	-1	-23
CCN(C(=O)CSc1nc2ccc(Cl)cc2[nH]1)C1CCS(=O)(=O)C1 (configuration not stated)	x	x	x	1	11
Cc1cc(N=Cc2c(O)ccc3cc(Br)ccc23)no1	23	64*	0.4	24	9
